Our source for the IC50 values is ChEMBL document CHEMBL1152716, “Stereoselective synthesis of bioactive isosteviol derivatives as alpha-glucosidase inhibitors” (Bioorg Med Chem, 2009).

This test is described as follows: Inhibition of yeast alpha glucosidase after 30 mins. The arrangement: species or system Saccharomyces cerevisiae. The essentials:
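Baker's yeast α-glucosidase (0.04 U/mL) preincubated 30 min with inhibitor in 0.067 M K2HPO4/KH2PO4 buffer, pH 6.8, at 37 °C; inhibitor and substrate dissolved in DMSO, final DMSO 10%. Reaction started with 0.5 mM substrate, run 5 min at 37 °C, quenched with 0.1 M Na2CO3 (pH 9.8). Absorbance at 405 nm read immediately as hydrolysis rate; triplicate.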

As to `CCOC(=O)[C@]1(C)CCC[C@@]2(C)[C@@H]3CC[C@@]4(C)C[C@]3(CC[C@@H]21)CC4=O`, the IC50 was greater than 200 µM.

On to `CCOC(=O)[C@]1(C)CCC[C@@]2(C)[C@@H]3CC[C@@]4(C)C[C@]3(CC[C@@H]21)[C@H](CO)[C@H]4O`, for which the IC50 is 86.2 µM.

As for `CCCOC(=O)[C@]1(C)CCC[C@@]2(C)[C@@H]3CC[C@@]4(C)C[C@]3(CC[C@@H]21)[C@H](CO)[C@H]4O`, inhibition was half-maximal at 85.4 µM (IC50). This IC50 and that of the compound before are within 1.5-fold of each other.

Compound `CCCCOC(=O)[C@]1(C)CCC[C@@]2(C)[C@@H]3CC[C@@]4(C)C[C@]3(CC[C@@H]21)[C@H](CO)[C@H]4O` came in with an IC50 of 87.2 µM.

The compound `CC(C)COC(=O)[C@]1(C)CCC[C@@]2(C)[C@@H]3CC[C@@]4(C)C[C@]3(CC[C@@H]21)[C@H](CO)[C@H]4O` registered an IC50 of 102 µM. This IC50 and that of the compound before are within 1.5-fold of each other.

The compound `CC(C)(C)OC(=O)[C@]1(C)CCC[C@@]2(C)[C@@H]3CC[C@@]4(C)C[C@]3(CC[C@@H]21)[C@H](CO)[C@H]4O` displayed an IC50 of 114 µM.

The compound `CC(C)CCOC(=O)[C@]1(C)CCC[C@@]2(C)[C@@H]3CC[C@@]4(C)C[C@]3(CC[C@@H]21)[C@H](CO)[C@H]4O` registered an IC50 of 116 µM. This IC50 and that of the compound before are within 1.5-fold of each other.

`C[C@]12CC[C@H]3[C@]4(C)CCC[C@@](C)(C(=O)OCCO)[C@H]4CC[C@@]3(C1)[C@H](CO)[C@H]2O`: the IC50 is greater than 200 µM.

For `COC(=O)[C@]1(C)CCC[C@@]2(C)[C@@H]3CC[C@@]4(C)C[C@]3(CC[C@@H]21)[C@H](CO)[C@H]4O`, the IC50 came to 96.5 µM.

The compound `C[C@@]12CC[C@@H]3[C@@](CC[C@H]4[C@@]3(C)CCC[C@@]4(C)C(=O)O)(C[C@@H]1N)C2` gave an IC50 greater than 200 µM.

On to `CCOC(=O)[C@]1(C)CCC[C@@]2(C)[C@@H]3CC[C@@]4(C)C[C@]3(CC[C@@H]21)C[C@@H]4N`, for which the IC50 was 91.2 µM. This lies in the double-digit micromolar range.

`CCOC(=O)[C@]1(C)CCC[C@@]2(C)[C@@H]3CC[C@@]4(C)C[C@]3(CC[C@@H]21)c1c4[nH]c2ccccc12` showed an IC50 of 68.2 µM. The IC50 values of the last two compounds are within 1.5-fold of each other.

As to `C[C@@]12CC[C@@H]3[C@@](CC[C@H]4[C@@]3(C)CCC[C@@]4(C)C(=O)O)(C/C1=N/O)C2`, 92.1 µM corresponded to half-maximal inhibition (IC50).

In the case of `CCOC(=O)[C@]1(C)CCC[C@@]2(C)[C@@H]3CC[C@@]4(C)C[C@]3(CC[C@@H]21)C/C4=N\O`, the IC50 was 88.9 µM.

`CCOC(=O)[C@]1(C)CCC[C@@]2(C)[C@@H]3CC[C@@]4(C)C[C@]3(CC[C@@H]21)[C@H](COC(=O)c1ccccc1)C4=O` had an IC50 greater than 200 µM.

`C=C1C(=O)[C@@]2(C)CC[C@@H]3[C@]1(CC[C@H]1[C@@]3(C)CCC[C@@]1(C)C(=O)OCC)C2` registered an IC50 greater than 200 µM.

Regarding `C[C@@]12CC[C@@H]3[C@@](CC[C@H]4[C@@]3(C)CCC[C@@]4(C)C(=O)O)(CC(=O)O1)C2`, the IC50 came to 139 µM.

For the compound `C[C@]12CC[C@@H]3[C@](CC[C@H]4[C@@]3(C)CCC[C@@]4(C)C(=O)O)(C1)c1c2[nH]c2ccccc12`, the IC50 was found to be 83.2 µM.

Compound `CCOC(=O)[C@]1(C)CCC[C@@]2(C)[C@@H]3CC[C@@]4(C)C[C@]3(CC[C@@H]21)[C@H](COC(C)=O)C4=O` yielded an IC50 greater than 200 µM.

`C=CC(=O)O[C@@H]1C[C@]23CC[C@H]4[C@@](C)(CCC[C@@]4(C)C(=O)OCC)[C@@H]2CC[C@@]1(C)C3` displayed an IC50 greater than 200 µM.

`C[C@]12CC[C@H]3[C@]4(C)CCC[C@@](C)(C(=O)O)[C@H]4CC[C@@]3(C1)[C@H](CO)[C@H]2O` registered an IC50 of 149 µM.

In turn, `C[C@@]12CC[C@@H]3[C@@](CC[C@H]4[C@@]3(C)CCC[C@@]4(C)C(=O)O)(C[C@H]1O)C2` gave an IC50 of 156 µM. The IC50 values of the last two compounds are within 1.5-fold of each other.

Take `C[C@]12CC[C@H]3[C@]4(C)CCC[C@@](C)(C(=O)OCc5ccccc5)[C@H]4CC[C@@]3(C1)[C@H](CO)[C@H]2O`: the IC50 was greater than 200 µM.

In turn, `CCOC(=O)[C@]1(C)CCC[C@@]2(C)[C@@H]3CC[C@@]4(C)C[C@]3(CC[C@@H]21)[C@H](COC(C)=O)[C@H]4O` yielded an IC50 of 132 µM.

`CCOC(=O)[C@]1(C)CCC[C@@]2(C)[C@@H]3CC[C@@]4(C)C[C@]3(CC[C@@H]21)[C@H](CO)C4=O` returned an IC50 of 143 µM.

On to `CCOC(=O)[C@]1(C)CCC[C@@]2(C)[C@@H]3CC[C@@]4(C)C[C@]3(CC[C@@H]21)CC(=O)N4`, for which the IC50 amounted to 72.4 µM.

As to `CCOC(=O)[C@]1(C)CCC[C@@]2(C)[C@@H]3CC[C@@]4(C)C[C@]3(CC[C@@H]21)CC(=O)O4`, 118 µM corresponded to half-maximal inhibition (IC50).

Turning to `CCN[C@H]1C[C@]23CC[C@H]4[C@@](C)(CCC[C@@]4(C)C(=O)OCC)[C@@H]2CC[C@@]1(C)C3`, the IC50 turned out to be 114 µM.

Compound `CCOC(=O)[C@]1(C)CCC[C@@]2(C)[C@@H]3CC[C@@]4(C)C[C@]3(CC[C@@H]21)[C@H](COC(=O)c1ccccc1)[C@H]4O` showed an IC50 of 112 µM.

Compound `CCOC(=O)[C@]1(C)CCC[C@@]2(C)[C@@H]3CC[C@@]4(C)C[C@]3(CC[C@@H]21)C[C@H]4O` had an IC50 of 132 µM.

With `CC(C)OC(=O)[C@]1(C)CCC[C@@]2(C)[C@@H]3CC[C@@]4(C)C[C@]3(CC[C@@H]21)[C@H](CO)[C@H]4O`, the IC50 was determined as 97.2 µM.

As for `C=CCOC(=O)[C@]1(C)CCC[C@@]2(C)[C@@H]3CC[C@@]4(C)C[C@]3(CC[C@@H]21)[C@H](CO)[C@H]4O`, the IC50 is 143 µM.

As to `C[C@@]12CC[C@@H]3[C@@](CC[C@H]4[C@@]3(C)CCC[C@@]4(C)C(=O)O)(CC(=O)N1)C2` [ISOSTEVIOL LACTAM], the IC50 stood at 81.6 µM.

With `C[C@@]12CC[C@@H]3[C@@](CC[C@H]4[C@@]3(C)CCC[C@@]4(C)C(=O)O)(CC1=O)C2` [ISOSTEVIOL], the IC50 is greater than 200 µM.
